Assay results from PubChem BioAssay.
A number with no mark means an inactive call. Inconclusive results are not listed. The source made the active and inactive calls.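 How the source made its calls, unless noted: active means cell viability at or below a set limit in both duplicate runs, the limit being the all-compound median minus 4 SD (cut at about 23% in these data, passing the limit was not always enough); inconclusive means no clear call, values can overlap the other calls; inactive means the rest.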

Columns and labels:
[1] = S. cerevisiae growth inhibition in permissive medium (OD615), pilot counter-assay for S. cerevisiae lifespan shortening project, permissive growth control (AID 705;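 active means growth inhibition above 25% in both replicates, a cutoff set 3 SD above the mean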); settings: OD615, 24 h, at 10 µM, stronger effect = higher value
Procedure, shortened: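 Material: engineered DeaD yeast; Compound: one dose 10 µM, DMSO 0.25% final; Detection: absorbance (optical density) at 615 nm; Buffer or medium: permissive raffinose/galactose medium; Timing: 24 h exposure, 30 °C.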

[2] = S. cerevisiae growth inhibition in restrictive medium, OD615, pilot screen, restrictive growth control, yeast lifespan reduction project (AID 706;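 active means growth inhibition above a set limit, 3 SD over mean compound inhibition, in both replicates, cut at about 43% in these data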;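 further: modified DeaD lifespan yeast strain shifted to restrictive glucose medium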); settings: OD615, 48 h, at 10 µM, stronger effect = higher value
Procedure, shortened: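 Buffer or medium: restrictive glucose medium (CSMM-D); test system: modified S. cerevisiae; doses: single dose of 10 µM compound final, 0.25% DMSO; schedule: 48 h compound exposure at 30 °C; detection: absorbance (optical density) measured at 615 nm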

[3] = doxorubicin toxicity protection in MRP-1 cells – H69AR cells, CellTiter-Glo, duplicate, MRP-1 activator project, pilot screen (AID 807;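 active means viability increase at or above a cutoff of the median across tested compounds plus 3 SD, cut at about 8.5% in these data, passing the limit was not always enough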;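 further: compound pretreatment 18-22 h then 72 h combined with doxorubicin; 0% = doxorubicin alone and 100% = vehicle without doxorubicin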); settings: H69AR viability with doxorubicin, CellTiter-Glo luminescence; at 10 µM; stronger effect = higher value
[4] = viability of HCT116 without oncogenic beta-catenin – human colon tumor cells, pilot screen (AID 823); settings: HCT116 beta-catenin knockout viability, CellTiter-Glo, 60 h; at 10 µM; stronger effect = lower value;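 further: 0% = wells killed by 20 µM Hyamine and 100% = untreated DMSO cell wells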
[5] = RAM pathway blockade in budding yeast – dse1pr::URA3 reporter, 5-FOA selection, pilot screen (AID 869;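 active means inhibition over a set limit, the all-compound mean plus 3 SD, in both replicate runs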;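 further: 0% = DMSO wells with no growth and 100% = 10 µM 1-NA-PP1 with full growth; RAM network block rescues cells from 5-FOA so hits raise OD615 growth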); settings: S. cerevisiae dse1pr::URA3 5-FOA growth, OD615, 2 d; at 10 µM; stronger effect = higher value; strain carries analog-sensitive mutant Cbk1 kinase
[6] = RAM signaling pathway blockade in yeast – S. cerevisiae, Pdr1DBD-CYC8 efflux-inhibited sensitized strain, primary screen (AID 1298;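 active means RAM network inhibition above 8.4% in each of two replicates, 3 SD over the compound average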;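 further: 0% = DMSO untreated cells without growth and 100% = 10 µM 1-NA-PP1 full growth; higher means more yeast growth rescued from 5-FOA killing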); settings: S. cerevisiae cbk1-as DSE1-URA3 strain, 5-FOA growth OD615, 2 d; at 50 µM; stronger effect = higher value

SMILES	growth inhibition [1] [%]	growth inhibition [2] [%]	viability increase [3] [%]	viability [4]	inhibition [5] [%]	RAM network inhibition [6] [%]
Cc1cc(C)n(-c2nnc(C)n2/N=C/c2ccccc2OCc2ccccc2Cl)n1	-4.54	-6.33	-5.89	22.2% (active)	1.27	-2.2
Cn1cnnc1SCc1ccc(C(=O)O)cc1	-5.04	7.69	-1.36	98.1%	1.06	1.81
O=C(N=c1nc2ccccn2s1)c1ccccc1	-6.95	6.63	-7.06	71.6%	3.28	6.13
CC(=O)c1ccc(N2CCN(C(=O)c3ccc(NC(=O)C4CCCO4)cc3)CC2)cc1 (stereo not given)	-23.3	-4.79	-3	91.2%	2.3	1.4
OCC1(c2cc(C(F)(F)F)n[nH]2)CCCCC1	5.65	-0.23	-2.12	91.4%	1.2	-0.68
COc1ccc(Cn2c(=O)n(Cc3ccco3)c(=N)c3c4c(sc32)COC(C)(C)C4)cc1	-17.7	-5.45	-5.35	66.2%	0.42	2.55
COc1ccc(-c2cc3ccccc3n2CC(O)Cn2nc(C)cc2C)cc1 (stereo not given)	-6.15	12.6	-4.13	69.5%	0.2	7.69
CN1CCCCc2c1[nH]c1ccccc1c2=O	8.28	2.2	-3.35	95.8%	0.42	-1.45
CCC(=O)c1cn(CC(=O)NCC2CCCO2)c2ccccc12 (stereo not given)	0.725	12.5	-3.8	96.7%	2.02	1.98
CCOC(=O)/C=c1\sc2n(c1=O)CCN=2	-0.765	-2	-3.32	91.9%	1.44	2.73
NCCOc1ccccc1-c1ccccc1	-17.6	-14.4	-3	87.2%	2.3	2.4
Cn1cc(S(=O)(=O)CC(=O)Nc2ccc3c(c2)OCCO3)c2ccccc21	-14.9	-1.21	-1.77	106%	3.01	3.07
O=C1c2ccccc2C(=O)N1CCCC(=O)N1CCc2ccccc21	-21.9	8.75	-0.37	95.7%	2.44	10.1
CCC(=O)N1CCc2cc(Br)cc(S(=O)(=O)CCC(=O)NCc3ccco3)c21	-26.8	0.16	-4.1	94.9%	2.91	4.36
CC1CCCN(c2nc3c(c(=O)n(C)c(=O)n3C)n2Cc2ccccc2)C1 (stereo not given)	-0.33	-3.24	-2.17	85.9%	1.67	1.56
Cc1cc(NC(=O)CN2CCN(c3ncccn3)CC2)no1	-7.78	-9.4	-1.38	98.6%	0.71	3.12
CCOc1ccccc1NC(=O)CSc1nnc(-c2cnccn2)n1C	-24.8	-1.53	-3.17	91.8%	3.12	5.04
CCC(=O)NC(C)c1nc2ccccc2n1C (stereo not given)	-9.66	-2.13	-1.61	102%	1.37	7.64
C=CCNC(=O)c1ccc2c(c1)nnn2C	-16	-12.7	-0.65	103%	2.63	4.93
CCC(=O)Nc1cc(C)c(NC(=O)c2ccco2)cn1	-18.1	-13.9	0.56	98.5%	1.52	4.21

SMILES	growth inhibition [1] [%]	growth inhibition [2] [%]	viability increase [3] [%]	viability [4]	inhibition [5] [%]	RAM network inhibition [6] [%]
CN1CCc2c(sc3nc(SCC(N)=O)n(-c4ccccc4)c(=O)c23)C1	-17.8	9.25	-0.53	84.3%	4.08	3.54
COc1cc(-c2nc3cnccn3c2Nc2ccc3c(c2)OCCO3)ccc1O	-15.6	-2.52	-7.25	84.5%	2.98	11.8
CN1c2ccccc2-c2nc3ccccc3n2C1c1ccccn1 (stereo not given)	-1.57	-3.9	-3.85	73.8%	0.56	4.06
CS(=O)(=O)c1nc(-c2cccs2)cc(C(F)(F)F)n1	-22.6	1.86	-8.04	53.4%	2.05	-0.11
CC(C)(C)NS(=O)(=O)c1ccc(OCC(=O)Nc2ccc3c(c2)OCCO3)cc1	-11.5	-8.28	-0.9	102%	2.62	7.73
Cc1c(C(=O)NCCC2=CCCCC2)oc2ccc(S(=O)(=O)N3CCOCC3)cc12	2.48	8.58	-0.96	31.5%	2.62	8.35
COc1ccccc1-c1nc(NC(C)=O)n[nH]1	-12.1	-8.54	-4.21	92.1%	3.42	5.35
COCC(=O)NCc1nc2ccccc2[nH]1	-12.6	-0.605	-1.85	105%	1.76	2.13
O=C(CCn1c(=O)[nH]c2ccsc2c1=O)N1CCc2ccccc2C1	-13.3	-4.91	-0.54	97.7%	2.71	8.73
COCCn1c(=O)[nH]c2cc(C(=O)NCCN3CCN(c4ccccc4F)CC3)ccc2c1=O	0.575	4.3	-1.27	94.3%	1.31	9.5
CCC(=O)N1CCc2cc(Br)cc(S(=O)(=O)N3CCN(c4ccccn4)CC3)c21	-6.54	-9.5	-2.05	101%	0.44	9.66
O=C(Nc1nnc(C2CC2)o1)c1ccc(S(=O)(=O)N2CCCc3ccccc32)cc1	-18.1	-2.5	-5.31	14.3% (active)	0.79	-0.41
CCCn1cc(S(=O)(=O)CC(=O)Nc2ccc(OCC)cc2)c2ccccc21	1.42	3.91	-4.37	84.7%	1.41	6.49
O=C(c1ccco1)N1CCN(C(=O)C2Cc3ccccc3CN2S(=O)(=O)c2ccc(F)cc2)CC1 (stereo not given)	-12.6	-9.61	-4.67	97.2%	3.29	7.28
CCSc1oc(-c2ccco2)nc1S(=O)(=O)c1ccc(F)cc1	-15.7	-4.69	-3.11	79%	0.335	5.09
CC(NC(=O)C(C)(C)C)c1nc2ccccc2n1C (stereo not given)	5.72	5.71	-3.14	95.1%	0.63	3.17
CC1(C)Cc2nc3sc4c(=O)n(CC(=O)NCc5ccco5)cnc4c3cc2CO1	-8.59	7.79	-5.22	40.5%	0.68	4.21
Cn1c(=O)[nH]c(=O)c2c1nc(Sc1ncccn1)n2CCCc1ccccc1	-10.3	-9.67	-4.15	97%	1.43	7.26
CCOc1ccc(-n2c(SCC(=O)Nc3ccc4c(c3)OCCO4)nc3c(c2=O)SCC3)cc1	-12.9	-5.05	-2.09	84.1%	3.17	9.35
Cc1ccc(N=C2SCCCN2C(=O)c2ccco2)cc1Cl	-10.1	4.65	-5.58	87.6%	0.575	0.78
